Assay results pooled from the literature.
Protocols differ between the studies behind these lines.
Target: Activin receptor type-1 (ACVR1, Homo sapiens, UniProt Q04771)
Residues used in one study (Q04771 1-509): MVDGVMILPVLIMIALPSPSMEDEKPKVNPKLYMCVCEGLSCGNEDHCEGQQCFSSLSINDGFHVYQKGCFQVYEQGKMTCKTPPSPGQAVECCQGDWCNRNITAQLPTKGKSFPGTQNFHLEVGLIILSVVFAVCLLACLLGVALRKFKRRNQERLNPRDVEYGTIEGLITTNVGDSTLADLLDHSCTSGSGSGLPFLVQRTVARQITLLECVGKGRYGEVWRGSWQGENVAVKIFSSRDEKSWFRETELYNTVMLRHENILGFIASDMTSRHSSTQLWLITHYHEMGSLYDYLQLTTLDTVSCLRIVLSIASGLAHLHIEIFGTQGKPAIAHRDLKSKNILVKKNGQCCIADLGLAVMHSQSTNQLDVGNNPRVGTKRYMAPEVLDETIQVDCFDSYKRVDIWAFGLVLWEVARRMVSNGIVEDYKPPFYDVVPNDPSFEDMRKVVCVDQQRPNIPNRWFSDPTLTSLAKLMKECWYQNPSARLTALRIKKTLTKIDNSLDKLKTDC

For `COc1cc2c(N3CCN(C(=O)Nc4ccc(OC(C)C)cc4)CC3)ncnc2cc1OCCCN1CCCCC1`, the remaining signal was 145% (cell-free assay; 0.5 µM).
For `Cc1sc(C(=O)NC2COC2)cc1-n1cc(NC(=O)Nc2c(F)cccc2Cl)cn1`, the remaining activity was 108% (enzyme activity, inhibitor; 10 µM).
With `Cc1ccc(NC(=O)c2ccc(C)c(C(F)(F)F)c2)cc1C#Cc1nn(C2CCC(O)CC2)c2ncnc(N)c12` (centres unmarked) the remaining signal was 77% (cell-free assay; 10 µM).
With `CC(C)CC(=O)N1CCc2nc(-c3ccc(Br)cc3)nc(N(C)Cc3ccccc3)c2C1` the remaining binding was 100% (cell-free assay, competition with immobilised ligand; 0.1 µM).
`O=C1Nc2ccc(Cl)cc2C1=Cc1cc(Cl)c(O)c(Cl)c1` gave a remaining signal of 130% (cell-free assay; 0.5 µM).
For `CCC1(CC)NC(=O)c2c(c3ccc(Cl)c(Cl)c3n2C)C1C#N` (centres unmarked), the ΔTm was 0.2 °C (thermal stability, DSF; 10 µM).
For `Nc1cnc(N2CCc3cc(S(=O)(=O)Nc4c(F)cc(Cl)cc4F)cc(N4CCCC4=O)c32)nc1`, the remaining binding was 100% (cell-free assay, competition with immobilised ligand; 1 µM).
The remaining activity of `COc1cc(Cl)c(C(=O)N[C@@H](CN[C@H]2CC[C@@H](N)CC2)Cc2ccc(C#N)cc2)cc1-c1ccc(CN[C@H](C)c2ccc(C)cc2)o1` is reported as 89% (enzyme activity, inhibitor; 1 µM).
For `Cc1c(NC(=O)c2cc(C(N)=O)nc3cc(F)ccc23)c(C(F)(F)F)nn1Cc1ccc(C#N)cc1`, the remaining binding was 87% (cell-free assay, competition with immobilised ligand; 1 µM).
The ΔTm of `Cn1c2c(Cl)c(Cl)ccc2c2cc(N)[nH]c(=O)c21` is reported as 3.2 °C (thermal stability, DSF; 10 µM).
`COc1cc(-c2cn(C3CCc4ccccc4N(CC(F)(F)F)C3=O)nn2)ccc1-n1ccc(C)n1` (centres unmarked) gave a remaining binding of 100% (cell-free assay, competition with immobilised ligand; 1 µM).
`CC(C)(C)c1nc(-c2cccc(NS(=O)(=O)c3c(F)cccc3F)c2F)c(-c2ccnc(N)n2)s1` has a remaining activity of 47% (enzyme activity, inhibitor, radiometric; 1 µM).
The ΔTm of `CCN1CCC2(CC1)NC(=O)c1c(c3ccc(Cl)c(Cl)c3n1C)C2C#N` (racemic) is reported as -0.1 °C (thermal stability, DSF; 10 µM).
`C#Cc1cccc(Nc2ncnc3cc(OCCOC)c(OCCOC)cc23)c1` has a remaining signal of 101% (cell-free assay; 0.5 µM).
For `CN1CCN(c2cnc3c(C4CCN(C(=O)c5ccc(OC(F)(F)F)cc5N)CC4)ncnc3c2)CC1`, the remaining binding was 100% (cell-free assay, competition with immobilised ligand; 1 µM).
`Cn1c2c(Cl)c(Cl)ccc2c2cn[nH]c(=O)c21` has a ΔTm of 3.3 °C (thermal stability, DSF; 10 µM).
For `Clc1ccc(Nc2nnc(Cc3ccncc3)c3ccccc23)cc1`, the remaining signal was 96.1% (cell-free assay; 0.5 µM).
`CN([C@@H]1CCc2c(CC(=O)O)c3ccccc3n2C1)S(=O)(=O)c1ccc(F)cc1` has a remaining binding of 100% (cell-free assay, competition with immobilised ligand; 1 µM).
`Cn1c2c(c3ccc(Cl)c(Cl)c31)C(C#N)C1(CCNCC1)NC2=O` (racemic) gave a ΔTm of -0.1 °C (thermal stability, DSF; 10 µM).
With `CCOc1cc(-c2nncn2C)ccc1Nc1ncc2cc(C)nc(NCC(C)(C)C)c2n1` the inhibition was no more than 15% (cell-free assay, TR-FRET; 1 µM).
